The text below walks through data of ChEMBL document CHEMBL1135298, “Induction of apoptosis by aryl-substituted diamines: role of aromatic group substituents and distance between nitrogens” (Bioorg Med Chem Lett, 2002).

One assay relates to A-375. In words: Compound was evaluated for cytotoxic activity against human melanoma cell line A375. In kind it is functional, cell-based. The gist of the method: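 A375 melanoma medium contained 1 mM aminoguanidine, penicillin/streptomycin, 10% FBS, 1 mM sodium pyruvate and 2 mM L-glutamine.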
Assay [1] concerns MDA-MB-231. Description: Compound was evaluated for cytotoxic activity against human breast cancer cell line MDA-MB-231. In kind it is functional, cell-based. The method in brief:
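MDA-MB-231 grown in medium with 1 mM aminoguanidine, 50 U/mL penicillin, 50 µg/mL streptomycin, 10% FBS and 2 mM L-glutamine. Drug added 24 h after plating, cells grown a further 72 h. Cell number by MTS; IC50 (µM), some values as mean ± error (n).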

The subject of assay [2] is PC-3. In words: Compound was evaluated for cytotoxic activity against human prostate cancer cell line PC-3. In kind it is functional, cell-based.
The subject of the next assay is SK-OV-3. Description: Compound was evaluated for cytotoxic activity against human ovarian cancer cell line SK-OV-3. It is filed as functional, cell-based. The method in brief: (§1)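 SK-OV-3, Mes-SA and multidrug-resistant Mes-SA/Dx5 cultured in McCoy's 5A with 1 mM aminoguanidine, penicillin/streptomycin and 10% FBS.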
The subject of assay [3] is MDA-MB-231. Description: Inhibition of human breast cancer cell line MDA-MB-231 growth. It is filed as functional, cell-based.
Assay [4] has as its system PC-3. Description: Inhibition of human prostate cancer cell line PC-3 growth. It is filed as functional, cell-based.
For another assay, the system named is MES-SA. Description: Compound was evaluated for cytotoxic activity against the following human cancer cell Uterine cancer cell line Mes-SA. It is filed as functional, cell-based. The gist of the method: as §1
The next assay deals with SK-MEL-5. In words: Compound was evaluated for cytotoxic activity against human melanoma cell line SK-Mel-5. In kind it is functional, cell-based. The gist of the method: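 SK-Mel-5 maintained in EMEM supplemented with 1 mM aminoguanidine, 50 U/mL penicillin, 50 µg/mL streptomycin and 10% FBS.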
Another assay relates to T47D. Description: Compound was evaluated for cytotoxic activity against the following human cancer cell Breast cancer cell line T47 D. In kind it is functional, cell-based. The gist of the method:
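T47.D in RPMI 1640 with 1 mM aminoguanidine, penicillin/streptomycin, 10% FBS, 1 mM sodium pyruvate, 2 mM L-glutamine and 0.4% insulin.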

Assay [5] has as its target Nucleic Acid. Description: ability to interact with DNA was assessed by a DNA/ethidium bromide dye displacement assay, expressed as DC50 for polydAdT. It is filed as nucleic-acid assay. The gist of the method: (§2)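 Ethidium displacement run by an adapted literature method: 2.5 µM polydAdT with 1.5 µM ethidium bromide in 3.75 mM Tris/NaCl, pH 8.0. Compound added to the DNA–dye complex; DC50 reported.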

Assay [6] has as its system Mes-SA/Dx5 (Homo sapiens). Description: Compound was evaluated for cytotoxic activity against the following human cancer cell MDR Uterine cancer cell line Mes-SA/Dx5.
In assay [7] the target is Nucleic Acid. Description: Ability to interact with DNA was assessed by a DNA/ethidium bromide dye displacement assay, expressed as DC50 for polydAdT. It is filed as nucleic-acid assay. The gist of the method: as §2

A value given as a limit tells only on which side of the number the result lay.

Broadly, the IC50 is the point on the concentration scale where inhibition reaches its midpoint. A lower IC50 goes with greater potency in that assay. `c1ccc(-c2ccc(CNCCCCNCc3ccc(-c4ccccc4)cc3)cc2)cc1`: the IC50 in the assay on A-375 is 0.59 µM; with MDA-MB-231 [1] it was 1.92 µM; in the assay with PC-3 [2], 0.77 µM; in the assay on SK-OV-3 it was 0.74 µM.

Regarding `Clc1ccc(CNCCCCNCc2ccc(Cl)c(Cl)c2)cc1Cl`, the IC50 with MDA-MB-231 [3] came to 65 µM; in the assay on PC-3 [4] it was 20 µM.

Consider `c1ccc2c(CNCCCCNCc3c4ccccc4cc4ccccc34)c3ccccc3cc2c1`, for which the IC50 was 3.5 µM in the assay with MDA-MB-231 [3] and 2.7 µM with PC-3 [4].

For `Nc1ccccc1CNCCCCNCc1ccccc1N`, the results for the half-maximal inhibitory concentration (IC50) with MDA-MB-231 [3] and in the assay with PC-3 [4] were 146 µM and 98 µM, respectively.

Turning to `c1ccc(-c2ccc(CNCCCCCNCc3ccc(-c4ccccc4)cc3)cc2)cc1`, the IC50 in the assay on MDA-MB-231 [3] came out at 1.3 µM; in the assay on PC-3 [4] it was 0.48 µM.

In the case of `c1ccc(N(c2ccccc2)c2ccc(CNCCCCNCc3ccc(N(c4ccccc4)c4ccccc4)cc3)cc2)cc1`, the 50% inhibitory concentration (IC50) with A-375 was 0.4 µM; with MDA-MB-231 [1], 0.62 µM; with MES-SA, 0.64 µM; in the assay on PC-3 [2], 0.6 µM; in the assay with SK-OV-3, 0.68 µM; in the assay on SK-MEL-5, 0.94 µM. For the same compound, the IC50 with T47D turned out to be 0.65 µM; in assay [6] it was 0.61 µM. Further, the DC50 at Nucleic Acid [5] amounted to 9.4 µM.

Consider `c1ccc2c(CNCCCCNCc3c[nH]c4ccccc34)c[nH]c2c1`, for which the IC50 in the assay on MDA-MB-231 [3] was 77 µM; with PC-3 [4], 51 µM.

Turning to `Nc1cccc(CNCCCCNCc2cccc(N)c2)c1`, the IC50 in the assay with MDA-MB-231 [3] and with PC-3 [4] was greater than 300 µM each time.

In the case of `NCCCCNCc1ccc([N+](=O)[O-])cc1`, the half-inhibitory concentration (IC50) in the assay with MDA-MB-231 [3] turned out to be 201 µM; in the assay on PC-3 [4] it was 50 µM.

Turning to `O=[N+]([O-])c1cccc(CNCCCCNCc2cccc([N+](=O)[O-])c2)c1`, the IC50 in the assay on MDA-MB-231 [3] was 18 µM; in the assay with PC-3 [4], 9 µM.

For the compound `c1ccc2c(CNCCCCNCc3ccnc4ccccc34)ccnc2c1`, the results for the IC50 in the assay on MDA-MB-231 [3] and with PC-3 [4] were 9.4 µM and 8.4 µM, respectively.

For the compound `NCCCCNCc1ccccc1`, the results for the IC50 in the assay on MDA-MB-231 [3] and with PC-3 [4] were greater than 300 µM and 211 µM, respectively.

On to `O=[N+]([O-])c1ccc(CNCCCCNCc2ccc([N+](=O)[O-])cc2)cc1`, for which the values for the IC50 in the assay on MDA-MB-231 [3] and in the assay on PC-3 [4] were 205 µM and 143 µM, respectively.

`O=[N+]([O-])c1ccccc1CNCCCCNCc1ccccc1[N+](=O)[O-]`: the IC50 in the assay with MDA-MB-231 [3] was found to be 62 µM; in the assay on PC-3 [4] it was 23 µM.

In the case of `O=C1c2cccc3cccc(c23)C(=O)N1CCNCCCNCCN1C(=O)c2cccc3cccc(c23)C1=O` [ELINAFIDE], the half-maximal inhibitory concentration (IC50) with MDA-MB-231 [3] was 0.06 µM; in the assay on PC-3 [4], 0.07 µM.

As to `c1ccc2c(CNCCCCNCc3cccc4ccccc34)cccc2c1`, the IC50 in the assay with A-375 came to 5.4 µM; with MDA-MB-231 [1] it was 9.1 µM; in the assay with MES-SA, 10.1 µM; in the assay with PC-3 [2] it was 10 µM; in the assay with SK-OV-3 it was 8.5 µM; with SK-MEL-5 it was 4.6 µM. Besides, the values for the IC50 (with T47D; in assay [6]) were 6.5 µM and 7.2 µM, respectively. This compound also returned a DC50 at Nucleic Acid [7] of 8.7 µM.

`c1ccc(-c2ccc(CNCCCNCc3ccc(-c4ccccc4)cc3)cc2)cc1`: the concentration for half-maximal inhibition (IC50) with MDA-MB-231 [3] is 2 µM; in the assay on PC-3 [4], 0.8 µM.

As for `NCCCCNCc1cccc2ccccc12`, the figures for the IC50 with MDA-MB-231 [3] and in the assay on PC-3 [4] were greater than 300 µM and 211 µM, respectively.

As to `[N-]=[N+]=Nc1cccc(CNCCCCNCc2cccc(N=[N+]=[N-])c2)c1`, the IC50 in the assay with MDA-MB-231 [3] came to 19 µM; with PC-3 [4] it was 15 µM.

With `CN(C)c1ccc(CNCCCCNCc2ccc(N(C)C)cc2)cc1`, the half-maximal inhibitory concentration (IC50) in the assay with MDA-MB-231 [3] was found to be 197 µM; in the assay on PC-3 [4] it was 56 µM.

On to `c1ccc2c(c1)Cc1cc(CNCCCCNCc3ccc4c(c3)Cc3ccccc3-4)ccc1-2`, for which the half-maximal inhibitory concentration (IC50) came out at 6.6 µM in the assay on MDA-MB-231 [3] and 1.85 µM with PC-3 [4].

Consider `COc1ccc(CNCCCCNCc2ccc(OC)c3ccccc23)c2ccccc12`, for which the IC50 with MDA-MB-231 [3] stood at 2.8 µM; with PC-3 [4], 3.2 µM.

In the case of `N#Cc1ccc(CNCCCCNCc2ccc(C#N)cc2)cc1`, the IC50 in the assay on MDA-MB-231 [3] is 84 µM; in the assay with PC-3 [4], 22 µM.

On Nucleic Acid [5], `Cn1cc(NC(=O)c2cc(NC(=O)c3cc(NC=O)cn3C)cn2C)cc1C(=O)NCCC(=N)N` [STALLIMYCIN] displayed a DC50 of 44 µM.

For `c1ccc2cc(CNCCCCNCc3ccc4ccccc4c3)ccc2c1`, the IC50 in the assay on MDA-MB-231 [3] is 2.1 µM; in the assay with PC-3 [4], 2.5 µM.

Turning to `c1ccc2c(CNCc3ccc(CNCc4cccc5ccccc45)cc3)cccc2c1`, the figures for the concentration for half-maximal inhibition (IC50) in the assay with MDA-MB-231 [3] and in the assay with PC-3 [4] were 7 µM and 14 µM, respectively.

For the compound `c1ccc2c(CNCCCNCc3cccc4ccccc34)cccc2c1`, the IC50 came to 5.1 µM in the assay on MDA-MB-231 [3] and 4.3 µM in the assay with PC-3 [4].

For `CC(CCC(C)NCc1cccc2ccccc12)NCc1cccc2ccccc12` (stereo not given), the IC50 with MDA-MB-231 [3] is 5 µM; with PC-3 [4] it was 7 µM.

`COc1ccc(CNCCCCNCc2ccc(OC)cc2)cc1`: the IC50 was found to be 21 µM with MDA-MB-231 [3] and 6 µM with PC-3 [4].

Regarding `c1ccc2c(CNCCCCCNCc3cccc4ccccc34)cccc2c1`, the IC50 turned out to be 8.3 µM with MDA-MB-231 [3] and 6.5 µM in the assay with PC-3 [4].

Regarding `c1ccc2c(CCNCCCCNCCc3cccc4ccccc34)cccc2c1`, the figures for the IC50 in the assay on MDA-MB-231 [3] and in the assay with PC-3 [4] were 25 µM and 37 µM, respectively.

Take `c1cc(CNCc2cccc3ccccc23)cc(CNCc2cccc3ccccc23)c1`: the IC50 was determined as 19 µM with MDA-MB-231 [3] and 20 µM in the assay with PC-3 [4].

`c1cc2c(cc1CNCCCCNCc1ccc3c(c1)OCO3)OCO2`: the IC50 is 70 µM in the assay with MDA-MB-231 [3] and 56 µM with PC-3 [4].

Consider `COc1cc(CNCCCCNCc2cc(OC)c(OC)c(OC)c2)cc(OC)c1OC`, for which the half-maximal inhibitory concentration (IC50) in the assay on MDA-MB-231 [3] and with PC-3 [4] was 58 µM in each case.

For the compound `N#Cc1cccc(CNCCCCNCc2cccc(C#N)c2)c1`, the IC50 with MDA-MB-231 [3] came out at 42 µM; in the assay on PC-3 [4], 10 µM.
